# Measured values taken from ChEMBL document CHEMBL1275449, “Potent in vitro antifungal activities of naturally occurring acetylenic acids” (Antimicrob Agents Chemother, 2008).
# Calls of active or inactive are those of the source. No cut-off for these calls is given here.
# Tests used:
# Aspergillus fumigatus [1] = assay: Antifungal activity against Aspergillus fumigatus ATCC 204305 at 178.6 uM after 48 hrs by CLSI method; format: functional, organism-based
# Nakaseomyces glabratus = assay: Antifungal activity against Candida glabrata ATCC 90030 at 178.6 uM after 48 hrs by CLSI method; format: functional, organism-based
# In short: (§1)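 Candida inocula came from 24–72-h SD agar colonies suspended in saline. They were diluted by OD630 standard curve into RPMI 1640 (0.2% dextrose, 0.03% glutamine, 0.165 M MOPS, pH 7.0) to 1.5 × 10³ CFU/ml. Compounds were run as 11 twofold dilutions in 20% DMSO-saline, in duplicate, at 35°C for 48 h, with OD530 read before and after. Percent growth at the top concentration, IC50, MIC, and MFC (SD agar plating) were derived.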
# Vero = assay: Cytotoxicity against African green monkey Vero cells up to 32 uM by neutral red method; format: cell-based; conditions: chlorocebus sabaeus
# In short: (§2)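 Neutral red uptake cytotoxicity, top concentration 32 μM.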
# Candida tropicalis = assay: Antifungal activity against Candida tropicalis ATCC 750 at 178.6 uM after 48 hrs by CLSI method; format: functional, organism-based
# In short: (§3)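 Yeast suspensions made from 3-5 colonies off 24-72 h SD agar plates in saline. They were diluted by OD630 standard curve in RPMI 1640 (0.2% dextrose, 0.03% glutamine, 0.165 M MOPS, pH 7.0) to 1.5 × 10³ CFU/ml. Twofold dilutions (11 concentrations, 20% DMSO-saline) run in duplicate. OD530 read before and after 35°C, 48 h. Line values are top test concentrations; no-growth endpoints give MIC/MFC.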
# Aspergillus niger = assay: Antifungal activity against Aspergillus niger ATCC 16404 at 178.6 uM after 48 hrs by CLSI method; format: functional, organism-based
# [2] = test system: Trichophyton mentagrophytes; assay: Antifungal activity against Trichophyton mentagrophytes ATCC 9533 at 178.6 uM after 5 days by CLSI method; format: functional, organism-based
# Cryptococcus neoformans [3] = assay: Antifungal activity against Cryptococcus neoformans ATCC 90113 at 178.6 uM after 72 hrs by CLSI method; format: functional, organism-based
# In short: (§4)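 SD broth replaced RPMI because growth in RPMI was poor; other CLSI conditions were kept. Inoculum was 1.5 × 10³ CFU/ml from colonies on SD agar, checked by plating. Twofold serial dilutions (11 concentrations) in 20% DMSO-saline were tested in duplicate. OD530 was read before and after incubation at 35°C for 72 h. Percent growth gave IC50; the MIC is the lowest concentration with no detectable growth.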
# Aspergillus flavus = assay: Antifungal activity against Aspergillus flavus ATCC 204304 at 178.6 uM after 48 hrs by CLSI method; format: functional, organism-based
# Candida albicans [4] = assay: Antifungal activity against Candida albicans ATCC 32354 at 178.6 uM after 48 hrs by CLSI method; format: functional, organism-based; in short: as §1
# Aspergillus fumigatus [5] = assay: Antifungal activity against Aspergillus fumigatus ATCC 90906 at 178.6 uM after 48 hrs by CLSI method; format: functional, organism-based
# Candida albicans [6] = assay: Antifungal activity against Fluconazole resistant Candida albicans isolate 17 at 178.6 uM after 48 hrs by CLSI method; format: functional, organism-based
# In short: (§5)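 Candida in CLSI broth microdilution. Saline colony suspension set to 1.5 × 10³ CFU/ml (final) in MOPS-buffered RPMI 1640, pH 7.0. Test agent given as twofold serial dilutions in 20% DMSO-saline, duplicate wells. 35°C for 48 h. Growth read as OD530 before and after incubation. Percent inhibition scored at the highest test concentration.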
# Trichophyton rubrum [7] = assay: Antifungal activity against Trichophyton rubrum ATCC 10218 by CLSI method; format: functional, organism-based
# In short: (§6)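 Growth scraped from 1- to 6-week-old potato dextrose slants and filtered through Miracloth. Diluted in 5% Alamar blue-RPMI 1640 (MOPS pH 7.0) to 2.7 × 10⁴ CFU/ml. Eleven twofold dilutions in duplicate. Fluorescence at 544 nm excitation/590 nm emission read before and after 35°C, 5 days. IC50 fitted from percent growth. MIC taken as no detectable growth; MFC from clear or blue wells plated on PD agar.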
# KB = assay: Cytotoxicity against human KB cells up to 32 uM by neutral red method; format: cell-based; in short: as §2
# SK-OV-3 = assay: Cytotoxicity against human SKOV3 cells up to 32 uM by neutral red method; format: cell-based; in short: as §2
# [8] = test system: Trichophyton mentagrophytes; assay: Antifungal activity against Trichophyton mentagrophytes ATCC MYA-4439 at 178.6 uM after 5 days by CLSI method; format: functional, organism-based
# [9] = test system: Trichophyton mentagrophytes; assay: Antifungal activity against Trichophyton mentagrophytes ATCC MYA-4439 by CLSI method; format: functional, organism-based; in short: as §6
# Candida albicans [10] = assay: Antifungal activity against Candida albicans ATCC 14053 at 178.6 uM after 48 hrs by CLSI method; format: functional, organism-based
# Trichophyton rubrum [11] = assay: Antifungal activity against Trichophyton rubrum ATCC 10218 at 178.6 uM after 5 days by CLSI method; format: functional, organism-based
# Cryptococcus neoformans [12] = assay: Antifungal activity against Cryptococcus neoformans ATCC 66031 after 72 hrs by CLSI method; format: functional, organism-based; conditions: ATCC 66031, 72 h; in short: as §4
# Candida albicans [13] = assay: Antifungal activity against Candida albicans ATCC 200955 at 178.6 uM after 48 hrs by CLSI method; format: functional, organism-based; in short: as §1
# Candida albicans [14] = assay: Antifungal activity against Candida albicans ATCC 90028 at 178.6 uM after 48 hrs by CLSI method; format: functional, organism-based; in short: as §1
# Trichophyton rubrum [15] = assay: Antifungal activity against Trichophyton rubrum ATCC MYA-4438 at 178.6 uM after 5 days by CLSI method; format: functional, organism-based
# SK-MEL = assay: Cytotoxicity against human SK-MEL cells up to 32 uM by neutral red method; format: cell-based; in short: as §2
# LLC-PK1 = assay: Cytotoxicity against pig LLC-PK1 cells up to 32 uM by neutral red method; format: cell-based, Sus scrofa; in short: as §2
# Cryptococcus neoformans [16] = assay: Antifungal activity against Cryptococcus neoformans ATCC 66031 at 178.6 uM after 72 hrs by CLSI method; format: functional, organism-based; in short: as §4
# Trichophyton rubrum [17] = assay: Antifungal activity against Trichophyton rubrum ATCC MYA-4438 by CLSI method; format: functional, organism-based; in short: as §6
# BT-549 = assay: Cytotoxicity against human BT549 cells up to 32 uM by neutral red method; format: cell-based; in short: as §2
# Candida albicans [18] = assay: Antifungal activity against Candida albicans ATCC 60193 at 178.6 uM after 48 hrs by CLSI method; format: functional, organism-based; in short: as §1
# Candida albicans [19] = assay: Antifungal activity against Fluconazole resistant Candida albicans isolate 1 at 178.6 uM after 48 hrs by CLSI method; format: functional, organism-based; in short: as §5
# Candida parapsilosis = assay: Antifungal activity against Candida parapsilosis ATCC 22019 at 178.6 uM after 48 hrs by CLSI method; format: functional, organism-based; in short: as §3
# Pichia kudriavzevii = assay: Antifungal activity against Candida krusei ATCC 6258 after 48 hrs by CLSI method; format: functional, organism-based; conditions: ATCC 6258, 48 h; in short: as §1
smiles,measurement,setting,value
CCCCCCCCC#CCCCCCCCC(=O)O,Activity,Aspergillus fumigatus [1],inactive
same,Activity,Nakaseomyces glabratus,inactive
same,Activity,Vero,Non-toxic
same,Activity,Candida tropicalis,inactive
same,Activity,Aspergillus niger,inactive
same,Activity,[2],inactive
same,Activity,Cryptococcus neoformans [3],inactive
same,Activity,Aspergillus flavus,inactive
same,Activity,Candida albicans [4],inactive
same,Activity,Aspergillus fumigatus [5],inactive
same,Activity,Candida albicans [6],inactive
same,IC50,Trichophyton rubrum [7],> 179 µM
same,Activity,KB,Non-toxic
same,Activity,SK-OV-3,Non-toxic
same,Activity,[8],inactive
same,IC50,[9],> 179 µM
same,Activity,Candida albicans [10],inactive
same,Activity,Trichophyton rubrum [11],inactive
same,IC50,Cryptococcus neoformans [12],> 179 µM
same,Activity,Candida albicans [13],inactive
same,Activity,Candida albicans [14],inactive
same,Activity,Trichophyton rubrum [15],inactive
same,Activity,SK-MEL,Non-toxic
same,Activity,LLC-PK1,Non-toxic
same,Activity,Cryptococcus neoformans [16],inactive
same,IC50,Trichophyton rubrum [17],80.2 µM
same,Activity,BT-549,Non-toxic
same,Activity,Candida albicans [18],inactive
same,Activity,Candida albicans [19],inactive
same,Activity,Candida parapsilosis,inactive
same,IC50,Pichia kudriavzevii,> 179 µM
